The structures appear in SMILES notation. In brackets after ≈: the same amount, converted by molar mass. Activity calls are given as the source filed them. The rule behind the calls is not given here.

Format in all cases: functional
Assay [1] deals with Rattus norvegicus. Kind of assay: Antiinflammatory activity in Albino rat assessed as protection against carrageenan-induced hind paw oedema at 10 mg/kg, po after 3 hrs. In a few lines:
(§1)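 Rats (150–250 g, either sex) were fasted 18 h and grouped in sixes. Compounds or standards were given orally as a suspension in 5% DMSO. After 1 h, 0.1 ml of 1% carrageenin was injected subplantar into the right hind paw. Paw volume was read by mercury plethysmometer at once and at 3 h. % protection = 100(1−Vt/Vc) versus vehicle.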
In general terms: In the carrageenan paw model, swelling and tenderness develop within hours.

The subject of assay [2] is Rattus norvegicus. The assay can be described thus: Antiinflammatory activity in Albino rat assessed as protection against carrageenan-induced hind paw oedema at 40 mg/kg, po after 3 hrs. In a few lines: as §1
Assay [3] concerns Rattus norvegicus. Kind of assay: Antiinflammatory activity in Albino rat assessed as protection against carrageenan-induced hind paw oedema at 20 mg/kg, po after 3 hrs. In a few lines:
as §1

Assay [4] can be described thus: Antioxidant activity assessed as nitric oxide radical scavenging activity at 15 ug/ml after 150 mins. In a few lines: (§2)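 Sodium nitroprusside (10 mmol) in PBS at physiological pH was incubated with sample at 25 °C for 150 min in a 3 ml reaction. Aliquots taken every 30 min were mixed 1:1 with Griess reagent (1% sulphanilamide, 0.1% naphthylethylenediamine in 2% H3PO4), and absorbance was read at 546 nm. Runs were done in triplicate, and % scavenging was calculated against the blank.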

Assay [5] can be described thus: Antioxidant activity assessed as nitric oxide radical scavenging activity at 10 ug/ml after 150 mins. In a few lines:
as §2

A short description of assay [6]: Antioxidant activity assessed as nitric oxide radical scavenging activity at 25 ug/ml after 150 mins. In a few lines:
as §2

Assay [7] can be described thus: Antioxidant activity assessed as nitric oxide radical scavenging activity at 30 ug/ml after 150 mins. The method, boiled down:
as §2

Assay [8] is described as follows: Inhibition of nitric oxide radical scavenging activity. In a few lines: as §2
Assay [9] in a line: Antioxidant activity assessed as nitric oxide radical scavenging activity at 35 ug/ml after 150 mins. In a few lines: as §2
Assay [10] is described as follows: Antioxidant activity assessed as nitric oxide radical scavenging activity at 5 ug/ml after 150 mins. In a few lines: as §2
In another assay the test system is Mus musculus. The assay can be described thus: Analgesic activity in Albino mouse assessed as protection against acetic acid-induced writhing at 10 mg/kg, ip within 30 mins. The conditions noted are these: route intraperitoneal. In a few lines:
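Mice (20–25 g, either sex) starved 16 h, six per group, given 10 mg/kg i.p.; vehicle control received 1% DMSO at 0.5 ml/100 g. After 1 h, 0.1 ml of 3% acetic acid was given. Writhes were counted over 30 min, and the group mean was expressed as % inhibition versus control. Student's t-test was used.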
(In general: Writhing tests count abdominal constrictions after an irritant is injected.)

Assay [11] is described as follows: Antioxidant activity assessed as nitric oxide radical scavenging activity at 20 ug/ml after 150 mins. The method, boiled down:
as §2

`COC(=O)c1c(Nc2ccc(F)cc2)sc(/C(=N/O)c2ccc(OC)cc2)c1C`: the figures for the Activity in the assay with Rattus norvegicus [1], in the assay with Rattus norvegicus [2] and with Rattus norvegicus [3] were 20%, 30% and 25%, respectively.

As usually defined, the IC50 is the concentration that inhibits the measured activity by half. Turning to `COc1ccc(C(=O)c2sc(Nc3ccccc3)c(C(=O)O)c2C)cc1`, the Activity in assay [4] came to 36.5%; in [5], 24.7%; in assay [6], 52.6%; in [7] it was 59.5%; in assay [9], 61.2%; in the assay on Rattus norvegicus [1], 79%. Moreover, the Activity in assay [10] came out at 19.6%; in the assay on Rattus norvegicus [2] it was 70%; in the assay with Mus musculus it was 30%; with Rattus norvegicus [3], 80%; in assay [11] it was 41.2%. This compound displayed a half-inhibitory concentration (IC50) in assay [8] of 25.2 µg/mL (≈ 68.6 µM).

For the compound `COC(=O)c1c(Nc2ccc(OC)cc2)sc(C(=O)c2ccc(OC)cc2)c1C`, the Activity was 7.8% in assay [4]; 5.9% in assay [5]; 15.4% in assay [6]; 20.5% in assay [7]; 25.1% in [9]; 71% with Rattus norvegicus [1]. The Activity in [10] was found to be 4.29%; with Rattus norvegicus [2] it was 76%; with Mus musculus it was 40%; in the assay with Rattus norvegicus [3], 72%; in assay [11] it was 12%. In assay [8], this compound registered an IC50 of 72.21 µg/mL (≈ 175 µM).

Regarding `COC(=O)c1c(Nc2ccc(Cl)cc2)sc(/C(=N\O)c2ccc(C)cc2)c1C`, the Activity was 13% with Rattus norvegicus [1], 42% in the assay on Rattus norvegicus [2] and 29% in the assay on Rattus norvegicus [3].

Take `Cc1ccc(C(=O)c2sc(Nc3ccc(Cl)cc3)c(C(=O)O)c2C)cc1`: the result in assay [4], in assay [5], in assay [6], in [7], in assay [8] and in assay [9] was inactive. Also, the outcome in assay [10] and in [11] was inactive. The Activity in the assay with Rattus norvegicus [1] came to 63%; in the assay with Rattus norvegicus [2] it was 59%; in the assay with Mus musculus it was 24%; with Rattus norvegicus [3], 68%.

`COC(=O)c1c(Nc2ccccc2)sc(C(=O)c2ccc(OC)cc2)c1C`: the Activity in [4] was 28.6%; in assay [5] it was 18%; in [6], 36.9%; in assay [7], 48.1%; in [9] it was 63%; with Rattus norvegicus [1] it was 69%. Further, the Activity in [10] was determined as 13.3%; in the assay with Rattus norvegicus [2], 73%; in the assay on Mus musculus, 55%; with Rattus norvegicus [3], 70%; in [11] it was 32.4%. Also, the IC50 in assay [8] turned out to be 30.08 µg/mL (≈ 78.9 µM).

Consider `Cc1ccc(C(=O)c2sc(Nc3ccccc3)c(C(=O)O)c2C)cc1`, for which the Activity was 1.25% in assay [4]; 0.85% in [5]; 4.35% in assay [6]; 5.13% in assay [7]; 5.55% in [9]; 45% in the assay with Rattus norvegicus [1]. In addition, the Activity came to 0.26% in [10]; 42% in the assay on Rattus norvegicus [2]; 17% in the assay with Mus musculus; 47% in the assay with Rattus norvegicus [3]; 2.68% in assay [11]. The compound further showed an IC50 in [8] of 259.47 µg/mL (≈ 738 µM).

For `COC(=O)c1c(Nc2ccc(Cl)cc2)sc(C(=O)c2ccc(C)cc2)c1C`, the outcome in assay [4], in assay [5], in assay [6], in [7], in assay [8] and in [9] was inactive. Also, the result in assay [10] and in assay [11] was inactive. The Activity stood at 34% in the assay with Rattus norvegicus [1], 26% with Rattus norvegicus [2], 43% in the assay on Mus musculus and 66% in the assay on Rattus norvegicus [3].

`COc1ccc(C(=O)c2sc(Nc3ccc(C)cc3)c(C(=O)O)c2C)cc1`: the result in assay [4], in assay [5], in assay [6], in assay [7], in assay [8] and in assay [9] was inactive. For the same compound, the result in [10] and in [11] was inactive. Further, the Activity in the assay with Rattus norvegicus [1] is recorded as 56%; in the assay with Rattus norvegicus [2], 62%; in the assay on Mus musculus, 26%; with Rattus norvegicus [3], 63%.

As to `COC(=O)c1c(Nc2ccc(Cl)cc2)sc(C(=O)c2ccc(OC)cc2)c1C`, the result in assay [4], in assay [5], in assay [6], in assay [7], in assay [8] and in assay [9] was inactive. Also, the outcome in assay [10] and in assay [11] was inactive. Also, the Activity in the assay on Rattus norvegicus [1] is reported as 42%; in the assay with Rattus norvegicus [2] it was 39%; with Mus musculus, 60%; in the assay on Rattus norvegicus [3], 40%.

`COC(=O)c1c(Nc2ccc(C)cc2)sc(C(=O)c2ccc(C)cc2)c1C`: the outcome in [4], in assay [5], in assay [6], in [7], in assay [8] and in assay [9] was inactive. Also, the result in assay [10] and in assay [11] was inactive. The Activity in the assay on Rattus norvegicus [1] came out at 32%; in the assay with Rattus norvegicus [2] it was 37%; in the assay with Mus musculus, 22%; with Rattus norvegicus [3], 36%.

`COc1ccc(C(=O)c2sc(Nc3ccc(F)cc3)c(C(=O)O)c2C)cc1`: the Activity amounted to 1.98% in [4]; 0.98% in [5]; 8.36% in [6]; 10.5% in assay [7]; 12.8% in assay [9]; 57% in the assay with Rattus norvegicus [1]. Besides, the Activity is 0.1% in assay [10]; 54% with Rattus norvegicus [2]; 28% in the assay with Mus musculus; 57% in the assay on Rattus norvegicus [3]; 3.58% in assay [11]. The IC50 in [8] came out at 118.32 µg/mL (≈ 307 µM).

On to `COC(=O)c1c(Nc2ccc(C)cc2)sc(/C(=N/O)c2ccc(OC)cc2)c1C`, for which the Activity turned out to be 22% in the assay on Rattus norvegicus [1], 30% in the assay on Rattus norvegicus [2] and 27% with Rattus norvegicus [3].

With `COC(=O)c1c(Nc2ccc(F)cc2)sc(C(=O)c2ccc(C)cc2)c1C`, the outcome in [4], in assay [5], in assay [6], in [7], in assay [8] and in assay [9] was inactive. Further, the result in [10] and in [11] was inactive. Besides, the Activity stood at 38% in the assay with Rattus norvegicus [1], 23% in the assay on Rattus norvegicus [2], 37% with Mus musculus and 46% with Rattus norvegicus [3].

Take `Cc1ccc(C(=O)c2sc(Nc3ccc(F)cc3)c(C(=O)O)c2C)cc1`: the result in assay [4], in [5], in assay [6], in assay [7], in assay [8] and in [9] was inactive. The outcome in [10] and in [11] was inactive. For the same compound, the Activity with Rattus norvegicus [1] was found to be 38%; with Rattus norvegicus [2] it was 42%; with Mus musculus it was 22%; in the assay on Rattus norvegicus [3], 44%.

Take `COC(=O)c1c(Nc2ccc(Cl)cc2)sc(/C(=N/O)c2ccc(OC)cc2)c1C`: the Activity in the assay on Rattus norvegicus [1] amounted to 3%; in the assay with Rattus norvegicus [2] it was 30%; in the assay on Rattus norvegicus [3] it was 12%.

Regarding `COC(=O)c1c(Nc2ccccc2)sc(/C(=N/O)c2ccc(OC)cc2)c1C`, the Activity in the assay on Rattus norvegicus [1] was found to be 5%; in the assay on Rattus norvegicus [2], 34%; in the assay on Rattus norvegicus [3], 38%.

Take `CC(C)Cc1ccc(C(C)C(=O)O)cc1` (centres undefined) [IBUPROFEN]: the Activity in the assay on Mus musculus is given as 60%; in the assay with Rattus norvegicus [3] it was 33%.

As for `COC(=O)c1c(Nc2ccccc2)sc(/C(=N/O)c2ccc(C)cc2)c1C`, the figures for the Activity in the assay with Rattus norvegicus [1], in the assay with Rattus norvegicus [2] and in the assay with Rattus norvegicus [3] were 13%, 30% and 21%, respectively.

Source of the values: ChEMBL document CHEMBL1147872, “Syntheses of new tetrasubstituted thiophenes as novel anti-inflammatory agents” (Eur J Med Chem, 2007).
